The record followed here is ChEMBL document CHEMBL3600323, “Structure-Activity and Structure-Property Relationship and Exploratory in Vivo Evaluation of the Nanomolar Keap1-Nrf2 Protein-Protein Interaction Inhibitor” (J Med Chem, 2015).

The structures appear in SMILES notation. In brackets after ≈: the same amount, converted by molar mass. Activity calls are given as the source filed them. No cut-off for these calls is given here.

Series [1] can be described thus: Solubility of the compound. Type of series: physicochemical. An outline of the steps:
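Intrinsic solubility determined by the pH-metric method, a potentiometric acid−base titration, using the pSOL model.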

Series [2] in a line: Lipophilicity, log D of the compound. The format is physicochemical. The note with it: octanol/water. An outline of the steps: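 log D at pH 7.4 measured by Avdeef−Bucher potentiometric titration on a Gemini Profiler instrument.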
Another series addresses Keap1/Nrf2 (Homo sapiens, UniProt Q14145). Nature of the series: Inhibition of Keap1 Kelch domain-Nrf2 ETGE (unknown origin) protein-protein interaction incubated for 30 mins by fluorescence polarization competition assay. A general note: Polarisation of emitted light reports the rotation of a fluorescent probe.
Series [3] relates to Mus musculus. Nature of the series: Anti-inflammatory in LPS-challenged C57BL/6 mouse model of acute inflammation assessed as reduction in IL17 level at 10 mg/kg, ip for 3 days pre-treated for 3 days followed by LPS challenge 24 hrs after last dose and measured 5 hrs post LPS challenge by ELISA method. The format is functional, organism-based. An outline of the steps: (§1)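 Female C57BL/6 mice (12−16 weeks), randomised, n = 10 per group; single daily IP injection on days −3, −2, −1, then 300 μg LPS IP 24 h after the last dose (day 0). Controls were saline-only and saline plus LPS, with dexamethasone 10 mg/kg/day as positive control. Sera taken 5 h post-LPS; plasma frozen at −20 °C and cytokines read by double-sandwich ELISA; mean ± SEM.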
A general note: ELISA stands for enzyme-linked immunosorbent assay.

For series [4], the system named is Mus musculus. Briefly: Anti-inflammatory in LPS-challenged C57BL/6 mouse model of acute inflammation assessed as reduction in IL12 level at 10 mg/kg, ip for 3 days pre-treated for 3 days followed by LPS challenge 24 hrs after last dose and measured 5 hrs post LPS challenge by ELISA method. Type of series: functional, organism-based. The procedure, abridged:
as §1

The subject of series [5] is Mus musculus. Nature of the series: Anti-inflammatory in LPS-challenged C57BL/6 mouse model of acute inflammation assessed as reduction in IFNgamma level at 10 mg/kg, ip for 3 days pre-treated for 3 days followed by LPS challenge 24 hrs after last dose and measured 5 hrs post LPS challenge by ELISA method. Type of series: functional, organism-based. The procedure, abridged:
as §1

In series [6] the test system is Mus musculus. Nature of the series: Anti-inflammatory in LPS-challenged C57BL/6 mouse model of acute inflammation assessed as reduction in IL6 level at 10 mg/kg, ip for 3 days pre-treated for 3 days followed by LPS challenge 24 hrs after last dose and measured 5 hrs post LPS challenge by ELISA method. Type of series: functional, organism-based. The procedure, abridged:
as §1

Series [7] concerns Mus musculus. Briefly: Anti-inflammatory in LPS-challenged C57BL/6 mouse model of acute inflammation assessed as reduction in TNFalpha level at 10 mg/kg, ip for 3 days pre-treated for 3 days followed by LPS challenge 24 hrs after last dose and measured 5 hrs post LPS challenge by ELISA method. Type of series: functional, organism-based. The procedure, abridged:
as §1

Series [8] concerns Mus musculus. Nature of the series: Toxicity in LPS-challenged C57BL/6 mouse model of acute inflammation assessed as changes in body weight at 80 mg/kg, ip for 3 days pre-treated for 3 days followed by LPS challenge 24 hrs after last dose and measured 5 hrs post LPS challenge. The format is organism-based. The note with it: in vivo. The procedure, abridged: (§2)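 Female C57BL/6 mice (12−16 weeks), n = 10 per group, dosed IP once daily on days −3 to −1, then challenged with 300 μg LPS IP 24 h after the last dose. Body weight and signs of acute toxicity were monitored during the pretreatment period.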

Series [9] relates to Mus musculus. Nature of the series: Toxicity in LPS-challenged C57BL/6 mouse model of acute inflammation assessed as changes in body weight at 10 mg/kg, ip for 3 days pre-treated for 3 days followed by LPS challenge 24 hrs after last dose and measured 5 hrs post LPS challenge. Type of series: organism-based. The note with it: in vivo. The procedure, abridged:
as §2

The subject of series [10] is Mus musculus. Nature of the series: Toxicity in LPS-challenged C57BL/6 mouse model of acute inflammation at 10 mg/kg, ip for 3 days pre-treated for 3 days followed by LPS challenge 24 hrs after last dose and measured 5 hrs post LPS challenge. The format is organism-based. Particulars: in vivo. An outline of the steps: as §2
Series [11] has as its system Mus musculus. Briefly: Toxicity in LPS-challenged C57BL/6 mouse model of acute inflammation at 80 mg/kg, ip for 3 days pre-treated for 3 days followed by LPS challenge 24 hrs after last dose and measured 5 hrs post LPS challenge. The format is organism-based. The note with it: in vivo. The procedure, abridged:
as §2

Chain of Keap1/Nrf2 (Q16236 whole entry, the tested form may be a part): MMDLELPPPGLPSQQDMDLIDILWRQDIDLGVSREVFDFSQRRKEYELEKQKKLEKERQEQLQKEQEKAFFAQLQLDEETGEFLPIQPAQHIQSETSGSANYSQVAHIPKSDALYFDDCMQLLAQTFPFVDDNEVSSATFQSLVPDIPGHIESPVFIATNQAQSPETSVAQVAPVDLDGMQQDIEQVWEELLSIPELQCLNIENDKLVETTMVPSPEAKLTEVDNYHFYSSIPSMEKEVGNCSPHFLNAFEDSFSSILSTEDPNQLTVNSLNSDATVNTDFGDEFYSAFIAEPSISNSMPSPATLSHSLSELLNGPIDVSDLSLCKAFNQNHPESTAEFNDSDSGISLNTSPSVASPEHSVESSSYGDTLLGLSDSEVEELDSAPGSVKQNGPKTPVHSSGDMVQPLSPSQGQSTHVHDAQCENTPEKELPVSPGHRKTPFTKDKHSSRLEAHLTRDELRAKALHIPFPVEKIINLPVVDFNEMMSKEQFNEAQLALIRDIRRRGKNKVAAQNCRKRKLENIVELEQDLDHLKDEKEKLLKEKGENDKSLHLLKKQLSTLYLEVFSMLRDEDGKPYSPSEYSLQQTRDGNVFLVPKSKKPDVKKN
Chain of Keap1/Nrf2 (Q14145 whole entry, the tested form may be a part): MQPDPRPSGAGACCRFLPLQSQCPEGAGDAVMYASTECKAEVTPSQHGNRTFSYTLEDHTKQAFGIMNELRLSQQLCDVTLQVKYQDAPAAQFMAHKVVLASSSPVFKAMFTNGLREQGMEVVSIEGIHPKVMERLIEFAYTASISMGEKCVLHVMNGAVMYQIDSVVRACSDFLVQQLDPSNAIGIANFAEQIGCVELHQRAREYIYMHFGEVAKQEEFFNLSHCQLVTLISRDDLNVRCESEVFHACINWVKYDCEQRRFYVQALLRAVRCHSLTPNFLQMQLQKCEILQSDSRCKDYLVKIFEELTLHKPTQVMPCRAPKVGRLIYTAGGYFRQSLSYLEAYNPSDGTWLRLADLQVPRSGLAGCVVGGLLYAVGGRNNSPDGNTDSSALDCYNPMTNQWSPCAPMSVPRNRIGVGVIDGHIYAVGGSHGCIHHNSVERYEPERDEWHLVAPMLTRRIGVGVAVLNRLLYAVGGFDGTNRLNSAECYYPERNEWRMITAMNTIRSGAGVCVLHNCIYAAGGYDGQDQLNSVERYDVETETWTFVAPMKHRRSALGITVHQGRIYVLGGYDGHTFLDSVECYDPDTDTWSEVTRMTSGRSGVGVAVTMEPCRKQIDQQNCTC

As to `O=C(O)CN(c1ccc(N(CC(=O)O)S(=O)(=O)c2ccc(OC(F)(F)F)cc2)c2ccccc12)S(=O)(=O)c1ccc(OC(F)(F)F)cc1`, the solubility in series [1] (read-out: solubility) came out at 12.3 µg/mL (≈ 17 µM). In [2], this compound came in with a logD of 0.93. The same compound showed an IC50 at Keap1/Nrf2 of 179 nM.

On to `CC(C)(C)c1ccc(S(=O)(=O)N(CC(=O)O)c2ccc(N(CC(=O)O)S(=O)(=O)c3ccc(C(C)(C)C)cc3)c3ccccc23)cc1`, for which the solubility in [1] (read-out: solubility) was determined as 1.6 µg/mL (≈ 2.4 µM). The same compound had a logD in series [2] of 5.2. Besides, the IC50 on Keap1/Nrf2 was found to be 50.2 nM.

For `N#Cc1ccc(S(=O)(=O)N(CC(=O)O)c2ccc(N(CC(=O)O)S(=O)(=O)c3ccc(C#N)cc3)c3ccccc23)cc1`, in [1] (read-out: solubility), the solubility is 1100 µg/mL (≈ 1820 µM). Besides, the logD in series [2] came to 0.65. In addition, the 50% inhibitory concentration (IC50) on Keap1/Nrf2 was determined as 118 nM.

Consider `Cc1cc(C)c(S(=O)(=O)N(CC(=O)O)c2ccc(N(CC(=O)O)S(=O)(=O)c3c(C)cc(C)cc3C)c3ccccc23)c(C)c1`, for which, in series [1] (read-out: solubility), the solubility came to 20 µg/mL (≈ 31.3 µM). The pH-dependent lipophilicity (logD) in series [2] stood at 3.44. The same compound yielded an IC50 at Keap1/Nrf2 of 979 nM.

For `O=C(O)CN(c1ccc(N(CC(=O)O)S(=O)(=O)c2ccccc2)c2ccccc12)S(=O)(=O)c1ccccc1`, the solubility in series [1] (read-out: solubility) turned out to be 183 µg/mL (≈ 330 µM). Further, the logD in series [2] is 0.45. At Keap1/Nrf2, the IC50 was 34.3 nM.

Take `O=C(O)CN(c1ccc(N(CC(=O)O)S(=O)(=O)c2ccc(C(F)(F)F)cc2)c2ccccc12)S(=O)(=O)c1ccc(C(F)(F)F)cc1`: the solubility in series [1] (read-out: solubility) is 12.3 µg/mL (≈ 17.8 µM). This compound gave a logD in series [2] of 2.81. On Keap1/Nrf2, this compound came in with an IC50 of 122 nM.

In the case of `O=C(O)CN(c1ccc(N(CC(=O)O)S(=O)(=O)c2cccc3ccccc23)c2ccccc12)S(=O)(=O)c1cccc2ccccc12`, the solubility in series [1] (read-out: solubility) came to 5 µg/mL (≈ 7.64 µM). The logD in series [2] stood at 3.9. On Keap1/Nrf2, this compound showed an IC50 of 47.4 nM.

For `C[C@@H]1C[C@H]2[C@@H]3CCC4=CC(=O)C=C[C@]4(C)[C@@]3(F)[C@@H](O)C[C@]2(C)[C@@]1(O)C(=O)CO`, the inhibition result in the series on Mus musculus [3], with Mus musculus [4], in the series on Mus musculus [5], in the series on Mus musculus [6] and with Mus musculus [7] was “Active” throughout.

Turning to `COc1ccc(S(=O)(=O)N(CC(=O)O)c2cccc3c(N(CC(=O)O)S(=O)(=O)c4ccc(OC)cc4)cccc23)cc1`, the IC50 at Keap1/Nrf2 came out at 1860 nM. This counts as single-digit micromolar.

`Cc1ccc(S(=O)(=O)N(CC(=O)O)c2ccc(N(CC(=O)O)S(=O)(=O)c3ccc(C)cc3)c3ccccc23)cc1`: the solubility in series [1] (read-out: solubility) was found to be 248 µg/mL (≈ 426 µM). This compound registered a logD in series [2] of 0.93. Also, the IC50 on Keap1/Nrf2 was determined as 18.1 nM.

`Cc1ccc(S(=O)(=O)N(CC(=O)O)c2ccc(N(CC(=O)O)S(=O)(=O)c3ccc(C)cc3)cc2)cc1` had an IC50 at Keap1/Nrf2 of 966 nM.

Consider `O=C(O)CN(c1ccc(N(CC(=O)O)S(=O)(=O)c2ccc(F)cc2)c2ccccc12)S(=O)(=O)c1ccc(F)cc1`, for which the solubility in [1] (read-out: solubility) worked out at 3800 µg/mL (≈ 6430 µM). For the same compound, in [2], the logD is 1.16. The IC50 on Keap1/Nrf2 was 54.3 nM.

On to `CC(=O)Nc1ccc(S(=O)(=O)N(CC(=O)O)c2ccc(N(CC(=O)O)S(=O)(=O)c3ccc(NC(C)=O)cc3)c3ccccc23)cc1`, for which the Activity entry with Mus musculus [8], with Mus musculus [9], in the series with Mus musculus [10] and with Mus musculus [11] was “Non-toxic” throughout. The solubility in series [1] (read-out: solubility) is 5000 µg/mL (≈ 7480 µM). The logD in series [2] came out at 1.02.

In the case of `O=C(O)CN(c1ccc(N(CC(=O)O)S(=O)(=O)c2ccc(Br)cc2)c2ccccc12)S(=O)(=O)c1ccc(Br)cc1`, the solubility in [1] (read-out: solubility) came to 5.7 µg/mL (≈ 8 µM). Also, in series [2], the logD is 4.29. Further, at Keap1/Nrf2, the IC50 worked out at 36.5 nM.

On to `COc1ccc(S(=O)(=O)N(CC(=O)O)c2ccc(N(CC(=O)O)S(=O)(=O)c3ccc(OC)cc3)c3ccccc23)cc1`, for which the solubility in series [1] (read-out: solubility) amounted to 388 µg/mL (≈ 631 µM).

In the case of `COc1ccc(S(=O)(=O)N(CC(=O)O)c2ccc(N(CC(=O)O)S(=O)(=O)c3ccc(OC)cc3)c(C)c2)cc1`, the IC50 at Keap1/Nrf2 stood at 1670 nM.

Take `COc1ccc(S(=O)(=O)N(CC(=O)O)c2cc(C)c(N(CC(=O)O)S(=O)(=O)c3ccc(OC)cc3)cc2C)cc1`: the IC50 on Keap1/Nrf2 turned out to be 10200 nM.

`O=C(O)CN(c1ccc(N(CC(=O)O)S(=O)(=O)c2ccc(Cl)cc2)c2ccccc12)S(=O)(=O)c1ccc(Cl)cc1`: in [1] (read-out: solubility), the solubility is 1200 µg/mL (≈ 1920 µM). In [2], this compound registered a logD of 2.11. This compound showed an IC50 at Keap1/Nrf2 of 42.3 nM.

Regarding `CCCCc1ccc(S(=O)(=O)N(CC(=O)O)c2ccc(N(CC(=O)O)S(=O)(=O)c3ccc(CCCC)cc3)c3ccccc23)cc1`, the solubility in [1] was determined as 0.006 µg/mL (≈ 0.009 µM). Moreover, in [2], the logD came out at 1.89. This compound yielded an IC50 on Keap1/Nrf2 of 42.2 nM.

`COc1ccc(S(=O)(=O)N(CC(=O)O)c2ccc(N(CC(=O)O)S(=O)(=O)c3ccc(OC)cc3)c(OC)c2)cc1` registered an IC50 on Keap1/Nrf2 of 602 nM. This counts as sub-micromolar.

For `COc1cccc(S(=O)(=O)N(CC(=O)O)c2ccc(N(CC(=O)O)S(=O)(=O)c3cccc(OC)c3)c3ccccc23)c1`, the solubility in series [1] (read-out: solubility) is 16 µg/mL (≈ 26 µM). In series [2], this compound had a logD of 0.89. Besides, the IC50 on Keap1/Nrf2 came out at 66.1 nM.

As for `COc1ccc(S(=O)(=O)N(CC(=O)O)c2ccc(N(CC(=O)O)S(=O)(=O)c3ccc(OC)cc3)cc2)cc1`, the concentration for half-maximal inhibition (IC50) on Keap1/Nrf2 amounted to 1450 nM.

As usually defined, the solubility is the dissolved amount per volume that the medium holds. Usually logD stands for lipophilicity at a set pH, counting ionised and neutral species. What is called IC50 is the concentration needed to halve the response being measured.
